Laboratory results as given in ChEMBL document CHEMBL1145983, “Novel indolyl aryl sulfones active against HIV-1 carrying NNRTI resistance mutations: synthesis and SAR studies” (J Med Chem, 2003).

Legend:
[1] = system: MT4; assay: Cytotoxicity, reducing the vaiability of mock-infected cells; format: functional; conditions: Homo sapiens
[2] = system: Human immunodeficiency virus 1; assay: Anti-HIV activity protecting MT-4 cells from HIV-1 induced cytopathogenicity; format: functional, organism-based; conditions: Human immunodeficiency virus 1, MT4
[3] = system: Human immunodeficiency virus 1; assay: Selectivity ratio of CC50/EC50; format: functional
In short: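 Ratio of CC50 (MTT viability of mock-infected MT-4 cells) to EC50 (MTT-based 50% protection of HIV-1-infected MT-4 cells from cytopathicity), both determined in parallel.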

[4] = system: C8166; assay: Anti-HIV activity to reduce the amount of p24 in WT IIIB infected C8166 cells; format: functional, cell-based; conditions: Homo sapiens
In short: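 HIV-1 IIIB came from supernatants of persistently infected H9/IIIB cells; stock 4.5 × 10^6 CCID50/mL. Acutely infected C8166 cells (1 × 10^4/well) were incubated at 37 °C with or without compound dilutions. p24 was measured by immunoenzymatic kit. Value is the concentration reducing p24 by 90%; mean of three experiments.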

[5] = biological target: Human immunodeficiency virus type 1 reverse transcriptase (Human immunodeficiency virus 1, UniProt Q72547, K103N); assay: Activity to inhibit HIV-1 Reverse transcriptase activity in K103N
In short: (§1)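 Purified recombinant RT (wt or K103N mutant) assayed for RNA-dependent DNA polymerase activity. Buffer: 50 mM Tris-HCl pH 7.8, 80 mM KCl, 6 mM MgCl2, 1 mM DTT, 0.1 mg/mL BSA. Template:primer was poly(rC)-oligo(dG)12-18 at 0.5 OD260 unit/mL, with [3H]dGTP. Incubated 30 min at 37 °C; acid-insoluble radioactivity counted on glass-fibre filters. IC50 reported as mean of two experiments.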

[6] = biological target: Human immunodeficiency virus type 1 reverse transcriptase (Human immunodeficiency virus 1, UniProt Q72547); assay: Activity to inhibit HIV-1 Reverse transcriptase activity in WT IIIB; in short: as §1
[7] = system: MT-4 (Homo sapiens); assay: Anti-HIV activity to protect MT-4 cells from cytopathogenicity induced by HIV-1 K103N-Y181C (MTT method)

EC50 [2]	SMILES	CC50 [1]	Selectivity index [3]	EC90 [4]	IC50 [5]	IC50 [6]	EC50 [7]
2.5 µM	CCOC(=O)c1[nH]c2ccc(Cl)cc2c1Sc1cc(Cl)ccc1N	> 200 µM	>80				
> 75 µM	O=S(=O)(c1ccccc1)n1ccc2cc(Cl)ccc21	75 µM					
8 µM	CC(C)(C)c1ccc(Sc2c(C(N)=O)[nH]c3ccc(Cl)cc23)cc1	45 µM	6				
1.8 µM	CCOC(=O)c1cc2ccccc2n1S(=O)(=O)c1cc(Cl)ccc1N	50 µM	28				
5 µM	NNC(=O)c1[nH]c2ccc(Cl)cc2c1Sc1ccc(F)cc1	66 µM	13				
0.3 µM	Cc1ccccc1Sc1c(C(N)=O)[nH]c2ccc(Cl)cc12	26 µM	87				
> 200 µM	NNC(=O)c1cc2ccccc2n1S(=O)(=O)c1ccccc1	> 200 µM					
3.7 µM	CCOC(=O)c1[nH]c2ccccc2c1S(=O)(=O)c1ccccc1	157 µM	42				
0.3 µM	NC(=O)c1[nH]c2ccccc2c1S(=O)(=O)c1cc(Cl)ccc1N	3.5 µM	11.7				
1.2 µM	NC(=O)c1[nH]c2ccc(Cl)cc2c1Sc1c(Cl)cccc1Cl	61 µM	51				
0.3 µM	NNC(=O)c1[nH]c2ccc(Cl)cc2c1S(=O)(=O)c1ccc(F)cc1	44 µM	147				
1.4 µM	NC(=O)c1[nH]c2ccccc2c1Sc1ccccc1	14 µM	10				
0.5 µM	NNC(=O)c1[nH]c2ccccc2c1S(=O)(=O)c1ccccc1	133 µM	266				
0.02 µM	NC(=O)c1[nH]c2ccc(Cl)cc2c1Sc1ccccc1	9 µM	450				
2.3 µM	CCOC(=O)c1[nH]c2ccc(Cl)cc2c1Sc1ccccc1N	> 200 µM	>87				
0.011 µM	NC(=O)c1[nH]c2ccc(Cl)cc2c1S(=O)(=O)c1ccc(Cl)cc1	> 200 µM	>18182				
0.002 µM	Cc1cc(C)cc(S(=O)(=O)c2c(C(N)=O)[nH]c3ccc(Br)cc23)c1	18 µM	9000				
0.13 µM	CC(C)(C)c1ccc(S(=O)(=O)c2c(C(N)=O)[nH]c3ccc(Cl)cc23)cc1	26 µM	200				
8.3 µM	CCOC(=O)c1cc2cc(Cl)ccc2n1S(=O)(=O)c1cc(Cl)ccc1N	39 µM	4.7				
0.006 µM	Cc1cc(C)cc(Sc2c(C(N)=O)[nH]c3ccc(Cl)cc23)c1	0.7 µM	117				
> 200 µM	CCOC(=O)c1[nH]c2ccccc2c1Sc1cc(Cl)ccc1N	> 200 µM					

EC50 [2]	SMILES	CC50 [1]	Selectivity index [3]	EC90 [4]	IC50 [5]	IC50 [6]	EC50 [7]
0.04 µM	NC(=O)c1[nH]c2ccc(Cl)cc2c1S(=O)(=O)c1cc(Cl)ccc1N	4.6 µM	115				
> 32 µM	NC(=O)c1cn(S(=O)(=O)c2ccccc2)c2ccccc12	32 µM					
> 0.45 µM	Cc1ccc(Sc2c(C(N)=O)[nH]c3ccc(Cl)cc23)cc1	0.45 µM					
0.025 µM	Cc1cc(C)cc(S(=O)(=O)c2c(C(N)=O)[nH]c3ccc(C(C)O)cc23)c1 (stereo unspecified)	> 200 µM	>8000				
10 µM	NNC(=O)c1[nH]c2ccc(Cl)cc2c1Sc1ccc(Cl)cc1	30 µM	3				
1.9 µM	CCOC(=O)c1[nH]c2ccc(Cl)cc2c1S(=O)(=O)c1cc(Cl)ccc1N	> 200 µM	105				
0.015 µM	CC(=O)c1ccc2[nH]c(C(N)=O)c(S(=O)(=O)c3cc(C)cc(C)c3)c2c1	> 200 µM	> 13300				
0.05 µM	Cc1ccc(S(=O)(=O)c2c(C(=O)NN)[nH]c3ccc(Cl)cc23)cc1	> 200 µM	>4000				
> 32 µM	CCOC(=O)c1cn(S(=O)(=O)c2ccccc2)c2ccccc12	32 µM					
15 µM	NC(=O)c1cc2ccccc2n1S(=O)(=O)c1ccccc1	> 200 µM					
1.9 µM	CC(C)c1ccc(Sc2c(C(N)=O)[nH]c3ccc(Cl)cc23)cc1	52 µM	27				
> 150 µM	O=S(=O)(c1ccccc1)n1ccc2ccccc21	150 µM					
0.08 µM	CC(C)c1ccc(S(=O)(=O)c2c(C(N)=O)[nH]c3ccc(Cl)cc23)cc1	> 200 µM	>2500				
66 µM	NC(=O)c1cc2cc(Cl)ccc2n1S(=O)(=O)c1ccccc1	> 200 µM	>3				
0.5 µM	NNC(=O)c1[nH]c2ccc(Cl)cc2c1Sc1ccccc1	44 µM	88				
1.4 µM	NC(=O)c1[nH]c2ccc(Cl)cc2c1Sc1ccc(F)cc1	13 µM	9				
0.2 µM	NNC(=O)c1[nH]c2ccc(Cl)cc2c1S(=O)(=O)c1ccc(Cl)cc1	> 200 µM	>1000				
> 13 µM	NNC(=O)c1[nH]c2ccc(Cl)cc2c1Sc1cc(Cl)ccc1N	13 µM					
2.5 µM	CCOC(=O)c1[nH]c2ccccc2c1S(=O)(=O)c1cc(Cl)ccc1N	> 200 µM	>91				
0.18 µM	NC(=O)c1[nH]c2ccccc2c1S(=O)(=O)c1ccccc1	> 200 µM	> 1110				
> 54 µM	CC(C)OC(=O)c1cn(S(=O)(=O)c2ccccc2)c2ccccc12	54 µM					

EC50 [2]	SMILES	CC50 [1]	Selectivity index [3]	EC90 [4]	IC50 [5]	IC50 [6]	EC50 [7]
> 31 µM	CCOC(=O)c1cc2cc(Cl)ccc2n1S(=O)(=O)c1cc(Cl)ccc1[N+](=O)[O-]	31 µM					
0.1 µM	NC(=O)c1[nH]c2ccc(Cl)cc2c1S(=O)(=O)c1c(Cl)cccc1Cl	40 µM	400				
> 42 µM	CCOC(=O)c1cn(S(=O)(=O)c2ccccc2)c2ccc(Cl)cc12	42 µM					
> 200 µM	CC(C)OC(=O)c1cn(S(=O)(=O)c2ccccc2)c2ccc(Cl)cc12	> 200 µM					
9 µM	NC(=O)c1[nH]c2ccccc2c1Sc1cc(Cl)ccc1N	20 µM	2.2				
> 200 µM	CCOC(=O)c1cc2ccccc2n1S(=O)(=O)c1ccccc1	> 200 µM					
> 200 µM	CCOC(=O)c1cc2cc(Cl)ccc2n1S(=O)(=O)c1ccccc1	> 200 µM					
> 200 µM	CCOC(=O)c1[nH]c2ccccc2c1Sc1ccccc1	> 200 µM					
0.1 µM	Cc1cc(C)cc(S(=O)(=O)c2c(C(=O)NN)[nH]c3ccc(Cl)cc23)c1	> 200 µM	>2000				
> 200 µM	CCOC(=O)c1cc2cc(Cl)ccc2n1S(=O)(=O)c1ccc(Cl)cc1	> 200 µM					
0.014 µM	NC(=O)c1[nH]c2ccc(Cl)cc2c1S(=O)(=O)c1ccc(F)cc1	17 µM	1214				
0.3 µM	NNC(=O)c1[nH]c2ccc(Cl)cc2c1S(=O)(=O)c1cc(Cl)ccc1N	19 µM	63				
1.5 µM	Cc1ccc(Sc2c(C(=O)NN)[nH]c3ccc(Cl)cc23)cc1	129 µM	86				
1.6 µM	NC(=O)c1[nH]c2ccc(Cl)cc2c1Sc1cc(Cl)ccc1N	33 µM	20				
> 200 µM	CCOC(=O)c1[nH]c2ccc(Cl)cc2c1S(=O)(=O)c1ccccc1N	> 200 µM					
3.1 µM	NC(=O)c1[nH]c2ccc(Cl)cc2c1Sc1ccc(Cl)cc1	13 µM	4				
> 200 µM	NC(=O)c1cn(S(=O)(=O)c2ccccc2)c2ccc(Cl)cc12	200 µM					
> 200 µM	CCOC(=O)c1cc2ccccc2n1S(=O)(=O)c1ccccc1[N+](=O)[O-]	> 200 µM					
> 100 µM	CCOC(=O)c1cc2ccccc2n1S(=O)(=O)c1cc(Cl)ccc1[N+](=O)[O-]	> 100 µM					

SMILES	EC50 [2]	CC50 [1]	Selectivity index [3]	EC90 [4]	IC50 [5]	IC50 [6]	EC50 [7]
Cc1cc(C)cc(S(=O)(=O)c2c(C(N)=O)[nH]c3ccc(Cl)cc23)c1	0.004 µM	15 µM	3750	0.002 µM	> 5 µM	0.031 µM	0.65 µM
Cc1ccc(S(=O)(=O)c2c(C(N)=O)[nH]c3ccc(Cl)cc23)c(C)c1	0.004 µM	37 µM	9250				10 µM
NNC(=O)c1[nH]c2ccc(Cl)cc2c1S(=O)(=O)c1ccccc1	0.01 µM	> 200 µM	>20000				
